Columns and labels:
Leishmania amazonensis [1] = assay: Antileishmanial activity against GFP-tagged Leishmania amazonensis Josefa promastigotes after 72 hrs by fluorimetric assay; type: functional, organism-based
Method in brief: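 GFP-transfected promastigotes (kept in DMEM + 10% HIFCS at 27 °C, periodically re-isolated from infected mice) seeded at 5 × 10⁵ cells/ml in DMEM, 5% HIFCS, 0.5% DMSO. Exposed to 0, 10, 30, 90 µM for 72 h at 27 °C. Fluorescence read at […] / 538 nm emission; IC50 from means of triplicates.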

Leishmania amazonensis [2] = assay: Antileishmanial activity against GFP-tagged Leishmania amazonensis Josefa amastigotes infected in mouse peritoneal macrophages after 72 hrs by fluorimetric assay; type: functional, organism-based
Method in brief: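 Mouse peritoneal macrophages at 2 × 10⁶ cells/well, allowed to adhere, then infected 4 h at 37 °C with 10⁷ GFP-transfected fluorescent promastigotes. Free parasites washed off; cultured a further 72 h with compound at 0, 10, 30, 90 µM in 0.5% DMSO. Fluorescence read as for promastigotes. Maximum and minimum inhibition set by uninfected and untreated infected cells; means of triplicates.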

[3] = Cytotoxicity against mouse peritoneal macrophages assessed as LDH release after 48 hrs; type: cell-based, Macrophage
Method in brief: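 Mouse peritoneal macrophages at 2 × 10⁶ cells/well, 48 h at 37 °C in DMEM + 5% HIFCS with compound at 0, 10, 30, 90 µM in 0.5% DMSO. LDH released into medium measured by kit. Maximum and minimum release set by 2% Triton X-100 and 0.5% DMSO; means of triplicates.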

[4] = Selectivity index, ratio of IC50 for mouse peritoneal macrophages to IC50 for Leishmania amazonensis Josefa amastigotes
Method in brief: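 Macrophage LDH-release IC50 divided by intracellular amastigote IC50.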

[5] = Leishmania amazonensis, Josefa, 72 h

Compound: IVERMECTIN [listing 1 of 2 here]
- IC50 (Leishmania amazonensis [1]): 7 µM
- IC50 (Leishmania amazonensis [2]): 5 µM
- IC50 ([3]; macrophage): 72.4 µM

Compound: CC[C@H](C)[C@H]1O[C@]2(CC[C@@H]1C)C[C@@H]1C[C@@H](C/C=C(\C)[C@@H](O[C@H]3C[C@H](OC)[C@@H](O)[C@H](C)O3)[C@@H](C)/C=C/C=C3\CO[C@@H]4[C@H](O)C(C)=C[C@@H](C(=O)O1)[C@]34O)O2
- IC50 (Leishmania amazonensis [1]; [5]): 7.7 µM
- IC50 (Leishmania amazonensis [2]; [5]): 29.7 µM
- IC50 ([3]; Mus musculus, Macrophage, 48 h): > 90 µM
- Ratio IC50 [4]: >3

Compound: D-glutonic acid, 2,4:2',4'-O-[oxybis-(oxidostibylidyne)]bis-, trisodium salt, nonahydrate
- Ratio IC50 [4]: > 5

Compound: CC[C@H](C)[C@H]1O[C@]2(CC[C@@H]1C)C[C@@H](O)C[C@@H](C/C=C(\C)[C@@H](O)[C@@H](C)CO)O2 [NORTHERN AGLYCONE]
- IC50 (Leishmania amazonensis [1]; [5]): > 90 µM
- IC50 (Leishmania amazonensis [2]; [5]): 30.5 µM
- IC50 ([3]; Mus musculus, Macrophage, 48 h): > 90 µM
- Ratio IC50 [4]: >3

Compound: IVERMECTIN [listing 2 of 2 here]
- Ratio IC50 [4]: 14.5

Compound: CCOC(=O)[C@@H]1C=C(C)[C@@H](O)[C@H]2OC/C(=C\CO)[C@]21O [SOUTHERN DIOL]
- IC50 (Leishmania amazonensis [1]; [5]): > 90 µM
- IC50 (Leishmania amazonensis [2]; [5]): 38.6 µM
- IC50 ([3]; Mus musculus, Macrophage, 48 h): > 90 µM
- Ratio IC50 [4]: >2.3

Compound: CC[C@H](C)[C@H]1O[C@]2(CC[C@@H]1C)C[C@@H]1C[C@@H](C/C=C(\C)[C@@H](O)[C@@H](C)/C=C/C=C3\CO[C@@H]4[C@H](O)C(C)=C[C@@H](C(=O)O1)[C@]34O)O2 [IVM AGLYCONE]
- IC50 (Leishmania amazonensis [1]; [5]): 8.3 µM
- IC50 (Leishmania amazonensis [2]; [5]): 32 µM
- IC50 ([3]; Mus musculus, Macrophage, 48 h): > 90 µM
- Ratio IC50 [4]: >2.8

Compound: CC[C@H](C)[C@H]1O[C@]2(CC[C@@H]1C)C[C@@H]1C[C@@H](C/C=C(\C)[C@@H](O[C@H]3C[C@H](OC)[C@@H](O[C@H]4C[C@H](OC)[C@@H](O)[C@H](C)O4)[C@H](C)O3)[C@@H](C)/C=C/C=C3\CO[C@@H]4[C@H](O)[C@@H](C)C=C(C(=O)O1)[C@]34O)O2
- IC50 (Leishmania amazonensis [1]; [5]): 13.8 µM
- IC50 (Leishmania amazonensis [2]; [5]): 3.6 µM
- IC50 ([3]; Mus musculus, Macrophage, 48 h): 65.5 µM
- Ratio IC50 [4]: 18.2

Compound: C[C@@H]1[C@H](O)[C@@H](C)/C=C/C=C/C=C/C=C/C=C/C=C/C=C/[C@H](O[C@@H]2O[C@H](C)[C@@H](O)[C@H](N)[C@@H]2O)C[C@@H]2O[C@](O)(C[C@@H](O)C[C@@H](O)[C@H](O)CC[C@@H](O)C[C@@H](O)CC(=O)O[C@H]1C)C[C@H](O)[C@H]2C(=O)O [AMPHOTERICIN B]
- IC50 (Leishmania amazonensis [1]; [5]): 4.4 µM

Compound: CCOC(=O)C1=C[C@H](C)[C@@H](O)[C@H]2OC/C(=C\C=C\[C@H](C)[C@H](O[C@H]3C[C@H](OC)[C@@H](O[C@H]4C[C@H](OC)[C@@H](O)[C@H](C)O4)[C@H](C)O3)/C(C)=C/C[C@@H]3C[C@H](O)C[C@]4(CC[C@H](C)[C@@H]([C@@H](C)CC)O4)O3)[C@@]12O
- IC50 (Leishmania amazonensis [1]; [5]): 2.8 µM
- IC50 (Leishmania amazonensis [2]; [5]): 4.6 µM
- IC50 ([3]; Mus musculus, Macrophage, 48 h): 27.1 µM
- Ratio IC50 [4]: 5.8

Compound: CCOC(=O)C1=C[C@H](C)[C@@H](O)[C@H]2OC/C(=C\CO)[C@@]12O
- IC50 (Leishmania amazonensis [1]; [5]): > 90 µM
- IC50 (Leishmania amazonensis [2]; [5]): 13.8 µM
- IC50 ([3]; Mus musculus, Macrophage, 48 h): > 90 µM
- Ratio IC50 [4]: >6.5

Compound: CC[C@H](C)[C@H]1O[C@]2(CC[C@@H]1C)C[C@@H](O)C[C@@H](C/C=C(\C)[C@@H](O[C@H]1C[C@H](OC)[C@@H](O[C@H]3C[C@H](OC)[C@@H](O)[C@H](C)O3)[C@H](C)O1)[C@@H](C)CO)O2
- IC50 (Leishmania amazonensis [1]; [5]): 17.1 µM
- IC50 (Leishmania amazonensis [2]; [5]): 13.2 µM
- IC50 ([3]; Mus musculus, Macrophage, 48 h): 55 µM
- Ratio IC50 [4]: 4.2

Compound: CC[C@H](C)[C@H]1O[C@]2(CC[C@@H]1C)C[C@@H](O)C[C@@H](CCO)O2 [SPIRODIOL]
- IC50 (Leishmania amazonensis [1]; [5]): > 90 µM
- IC50 (Leishmania amazonensis [2]; [5]): 54.5 µM
- IC50 ([3]; Mus musculus, Macrophage, 48 h): > 90 µM
- Ratio IC50 [4]: >1.7

Compound: CC[C@H](C)[C@H]1O[C@]2(CC[C@@H]1C)C[C@@H](O)C[C@@H](C/C=C(\C)[C@@H](O[C@H]1C[C@H](OC)[C@@H](O)[C@H](C)O1)[C@@H](C)CO)O2 [NORTHERN MONOSACCHARIDE]
- IC50 (Leishmania amazonensis [1]; [5]): 65.7 µM
- IC50 (Leishmania amazonensis [2]; [5]): 41.5 µM
- IC50 ([3]; Mus musculus, Macrophage, 48 h): 32.1 µM
- Ratio IC50 [4]: 0.8

Compound: CCOC(=O)[C@@H]1C=C(C)[C@@H](O)[C@H]2OC/C(=C\C=C\[C@H](C)[C@H](O[C@H]3C[C@H](OC)[C@@H](O[C@H]4C[C@H](OC)[C@@H](O)[C@H](C)O4)[C@H](C)O3)/C(C)=C/C[C@@H]3C[C@H](O)C[C@]4(CC[C@H](C)[C@@H]([C@@H](C)CC)O4)O3)[C@]21O
- IC50 (Leishmania amazonensis [1]; [5]): 10.7 µM
- IC50 (Leishmania amazonensis [2]; [5]): 6.5 µM
- IC50 ([3]; Mus musculus, Macrophage, 48 h): 42.9 µM
- Ratio IC50 [4]: 6.6

Compound: CO[C@H]1C[C@H](O[C@H]2[C@H](C)O[C@@H](O[C@H](C(C)O)[C@@H](C)CO)C[C@@H]2OC)O[C@@H](C)[C@@H]1O (some centres undefined)
- IC50 (Leishmania amazonensis [1]; [5]): > 90 µM
- IC50 (Leishmania amazonensis [2]; [5]): > 90 µM
- IC50 ([3]; Mus musculus, Macrophage, 48 h): 86.2 µM
- Ratio IC50 [4]: <1

Source: ChEMBL document CHEMBL1140890, “Ivermectin-derived leishmanicidal compounds” (Bioorg Med Chem, 2009)
